Calls of active or inactive are those of the source. The rule behind the calls is not given here.
Columns and labels:
Mus musculus [1] = species: Mus musculus; experiment: Activity in mouse pentylenetetrazole convulsant test.; type: functional
Outline: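 Male mice, 8-16 per group. Test compound dosed orally 1 h before sc PTZ, either a convulsive 125 mg/kg (protection) or a subconvulsive 75 or 90 mg/kg (potentiation). Animals were watched 2 h for tonic convulsions and death. ED50 came from probit analysis.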

[2] = target: GABA-A receptor; anion channel; experiment: Displacement of [3H]diazepam from rat cerebral cortex benzodiazepine receptor; type: tissue-based
Mus musculus [3] = experiment: Agonist activity was evaluated by mouse pentylenetetrazole (PTZ) convulsant test; inactive to 10 mg/kg administered intravenously; type: functional, organism-based; design: dose 10 mg/kg
Mus musculus [4] = experiment: Inverse agonist activity was evaluated by Mouse pentylenetetrazole (PTZ) proconvulsant activity test; by peroral administration of 90 mg/kg convulsive dose of PTZ; inactive to 10 mg/kg administered intravenously; type: functional, organism-based
Mus musculus [5] = experiment: Inverse agonist activity was evaluated by mouse pentylenetetrazole (PTZ) proconvulsant activity test; by peroral administration of 90 mg/kg convulsive dose of PTZ; inactive to 10 mg/kg administered intravenously; type: functional, organism-based
Mus musculus [6] = experiment: Inverse agonist activity was evaluated by Mouse pentylenetetrazole (PTZ) proconvulsant activity test; by administering 75 mg/kg convulsive dose of PTZ, 1 hr after oral administration of test compound; type: functional
Outline: (§1)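 Male mice, 8-16 per group. Test compound given po, followed 1 h later by a subconvulsive dose of PTZ (75 mg/kg sc). Tonic convulsions and death were scored over a 2-h observation.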

Mus musculus [7] = experiment: Inverse agonist activity was evaluated by Mouse pentylenetetrazole (PTZ) proconvulsant activity test; at 3.64-18.28 mg/kg by peroral administration of 90 mg/kg convulsive dose of PTZ.; type: functional; details: route oral
Mus musculus [8] = experiment: Inverse agonist activity was evaluated by Mouse pentylenetetrazole (PTZ) proconvulsant activity test at 11.71-22.28 mg/kg by administering 75 mg/kg convulsive dose of PTZ, 1 hr after oral administration of test compound; type: functional; outline: as §1
Mus musculus [9] = experiment: Inverse agonist activity was evaluated by Mouse pentylenetetrazole (PTZ) proconvulsant activity test at 28.18 mg/kg by administering 75 mg/kg convulsive dose of PTZ, 1 hr after oral administration of test compound; type: functional; outline: as §1
Mus musculus [10] = experiment: Inverse agonist activity was evaluated by Mouse pentylenetetrazole (PTZ) proconvulsant activity test; at 7.7-119.81 mg/kg by peroral administration of 90 mg/kg convulsive dose of PTZ.; type: functional; details: route oral
Mus musculus [11] = experiment: Agonist activity was evaluated by mouse pentylenetetrazole (PTZ) convulsant test after p.o. administration; details: po
Mus musculus [12] = experiment: Inverse agonist activity was evaluated by mouse pentylenetetrazole (PTZ) proconvulsant activity test; by administering 75 mg/kg convulsive dose of PTZ, 1 hr after oral administration of test compound; In active to 10 iv; type: functional, organism-based; design: dose 75 mg/kg; outline: as §1
Mus musculus [13] = experiment: Inverse agonist activity was evaluated by mouse pentylenetetrazole (PTZ) proconvulsant activity test at 6.7-16.7 mg/kg by peroral administration of 90 mg/kg convulsive dose of PTZ; type: functional; details: route oral
Mus musculus [14] = experiment: Inverse agonist activity was evaluated by mouse pentylenetetrazole (PTZ) proconvulsant activity test; by peroral administration of 90 mg/kg convulsive dose of PTZ.; type: functional; details: route oral
Mus musculus [15] = experiment: Inverse agonist activity was evaluated by mouse pentylenetetrazole (PTZ) proconvulsant activity test; by administering 75 mg/kg convulsive dose of PTZ, 1 hr after oral administration of test compound; type: functional; outline: as §1
Mus musculus [16] = experiment: Inverse agonist activity was evaluated by Mouse pentylenetetrazole (PTZ) proconvulsant activity test; by peroral administration of 90 mg/kg convulsive dose of PTZ.; type: functional; details: route oral
Mus musculus [17] = experiment: Inverse agonist activity was evaluated by Mouse pentylenetetrazole (PTZ) proconvulsant activity test at 3.53-11.93 mg/kg by peroral administration of 90 mg/kg convulsive dose of PTZ.; type: functional; details: route oral
Mus musculus [18] = experiment: Inverse agonist activity was evaluated by Mouse pentylenetetrazole (PTZ) proconvulsant activity test at 4.54-12.28 mg/kg by administering 75 mg/kg convulsive dose of PTZ, 1 hr after oral administration of test compound; type: functional; outline: as §1
Mus musculus [19] = experiment: Inverse agonist activity was evaluated by mouse pentylenetetrazole (PTZ) proconvulsant activity test at 10 mg/kg by peroral administration of 90 mg/kg convulsive dose of PTZ.; type: functional
Mus musculus [20] = experiment: Inverse agonist activity was evaluated by Mouse pentylenetetrazole (PTZ) proconvulsant activity test at 22.39-75 mg/kg by peroral administration of 90 mg/kg convulsive dose of PTZ.; type: functional; details: route oral
Mus musculus [21] = experiment: Inverse agonist activity was evaluated by Mouse pentylenetetrazole (PTZ) proconvulsant activity test at 50 mg/kg by administering 75 mg/kg convulsive dose of PTZ, 1 hr after oral administration of test compound; type: functional; outline: as §1
Mus musculus [22] = experiment: Inverse agonist activity was evaluated by Mouse pentylenetetrazole (PTZ) proconvulsant activity test 9.76-20.68 mg/kg by peroral administration of 90 mg/kg convulsive dose of PTZ.; type: functional; details: route oral
Mus musculus [23] = experiment: Inverse agonist activity was evaluated by Mouse pentylenetetrazole (PTZ) proconvulsant activity test at 25.87-58.54 mg/kg by administering 75 mg/kg convulsive dose of PTZ, 1 hr after oral administration of test compound; type: functional; outline: as §1
Mus musculus [24] = experiment: Inverse agonist activity was evaluated by Mouse pentylenetetrazole (PTZ) proconvulsant activity test at 14.6-34.51 mg/kg by peroral administration of 90 mg/kg convulsive dose of PTZ.; type: functional; details: route oral

Compound | ED50 (Mus musculus [1]) [mg/kg] | Ki [2] [nM] | further results
Cc1cc(-c2nc3c(cnc4ccc(Cl)cc43)[nH]2)on1 | 10.6 | 0.5 | –
Cc1cc(-c2nc3c(cnc4cc(F)ccc43)[nH]2)on1 | 5.15 | 1.4 | –
Cc1cc(-c2nc3c4c(ncc3[nH]2)CCOC4)on1 | 11.2 | 3.3 | –
Cc1cc(-c2nc3c(cnc4cc(Cl)ccc43)[nH]2)on1 | 29.8 | 18.8 | –
Cc1cc(-c2nc3c(cnc4ccccc43)[nH]2)no1 | 16.4 | 0.9 | –
Cc1cc(-c2nc3c4c(ncc3[nH]2)CCCC4)on1 | 8.12 | 2.2 | –
Cc1cc(-c2nc3c(cnc4c(F)cccc43)[nH]2)on1 | – | 302 | ED50 (Mus musculus [3]): inactive
c1cc(-c2nc3c4c(ncc3[nH]2)CCCCC4)no1 | – | 5.2 | ED50 (Mus musculus [3]): inactive; Animals affected (Mus musculus [4]): inactive
Fc1ccc2c3nc(-c4ccon4)nc-3c[nH]c2c1 | 39.9 | 0.9 | –
c1cc(-c2nc3c4c(ncc3[nH]2)CCCC4)no1 | – | 1.2 | ED50 (Mus musculus [3]): inactive; Animals affected (Mus musculus [5]): inactive
c1ccc2c(c1)ncc1[nH]c(-c3ccno3)nc12 | – | 1 | ED50 (Mus musculus [3]): inactive; ED50 (Mus musculus [4]): inactive; ED50 (Mus musculus [6]): 1.94 mg/kg
c1csc(-c2nc3c[nH]c4ccccc4c-3n2)c1 | – | 1.7 | –
COc1ccc2c3nc(-c4ccon4)nc-3c[nH]c2c1 | – | 7.2 | ED50 (Mus musculus [7]): 8.77 mg/kg; ED50 (Mus musculus [8]): 16.2 mg/kg
Fc1ccc2[nH]cc3nc(-c4ccon4)nc-3c2c1 | – | 0.8 | ED50 (Mus musculus [9]): 64.1 mg/kg; ED50 (Mus musculus [10]): 16.5 mg/kg
CN1C(=O)CN=C(c2ccccc2)c2cc(Cl)ccc21 [DIAZEPAM] | – | – | ED50 (Mus musculus [11]): 0.67 mg/kg
Cc1cc(-c2nc3c4c(ncc3[nH]2)CCC4)on1 | 5.97 | 14.6 | –
Cc1cc(-c2nc3c(cnc4cccc(Cl)c43)[nH]2)on1 | 8.53 | 13.7 | –
Clc1ccc(-c2nc3c(cnc4ccccc43)[nH]2)cc1 | – | 270 | –
c1ccc2c(c1)ncc1[nH]c(-c3ccon3)nc12 | – | 0.6 | ED50 (Mus musculus [12]): inactive; ED50 (Mus musculus [13]): 10.1 mg/kg
Cc1cc(-c2nc3c(cnc4ccccc43)[nH]2)cs1 | – | 4.5 | –

Compound | ED50 (Mus musculus [1]) [mg/kg] | Ki [2] [nM] | further results
c1cc(-c2nc3c4c(ncc3[nH]2)CCC4)no1 | – | 5.3 | ED50 (Mus musculus [14]): 4.72 mg/kg; ED50 (Mus musculus [15]): 9.22 mg/kg
c1cc(-c2nc3c[nH]c4c(c-3n2)COCC4)no1 | – | 2.7 | ED50 (Mus musculus [16]): 19.6 mg/kg; ED50 (Mus musculus [6]): 25 mg/kg
Clc1cccc2[nH]cc3nc(-c4ccon4)nc-3c12 | – | 7.8 | ED50 (Mus musculus [17]): 5.95 mg/kg; ED50 (Mus musculus [18]): 7.21 mg/kg
Clc1ccc2c3nc(-c4ccon4)nc-3c[nH]c2c1 | 27.2 | 3.5 | –
Fc1cccc2c1ncc1[nH]c(-c3ccon3)nc12 | – | 40 | Animals affected (Mus musculus [19]): 37.5%
O=C1C2C=Nc3ccccc3C2=NN1c1ccccc1 (stereo not given) [CGS-8216] | – | – | ED50 (Mus musculus [6]): 25 mg/kg
COc1ccc2[nH]cc3nc(-c4ccon4)nc-3c2c1 | – | 0.5 | ED50 (Mus musculus [20]): 31.5 mg/kg; Animals affected (Mus musculus [21]): 25%
c1ccc(-c2nc3c(cnc4ccccc43)[nH]2)cc1 | – | 22 | –
Cc1cc(-c2nc3c(cnc4ccccc43)[nH]2)on1 | 5.89 | 0.9 | –
Clc1ccc2[nH]cc3nc(-c4ccon4)nc-3c2c1 | – | 0.8 | ED50 (Mus musculus [22]): 14.2 mg/kg; Animals affected (Mus musculus [21]): 25%
Cc1cc(-c2nc3c4c(ncc3[nH]2)CCCCC4)on1 | 12.4 | 15.6 | –
COc1ccc2[nH]cc3nc(-c4cc(C)no4)nc-3c2c1 | 21.6 | 0.9 | –
Cc1cc(-c2nc3c(cnc4c(Cl)cccc43)[nH]2)on1 | – | – | ED50 (Mus musculus [3]): inactive; Animals affected (Mus musculus [4]): inactive
CCc1cc(-c2nc3c(cnc4ccccc43)[nH]2)no1 | 19.2 | 1.1 | –
Cc1cc(-c2nc3c(cnc4ccc(F)cc43)[nH]2)on1 | 5.41 | 1.1 | –
Clc1cccc2c1ncc1[nH]c(-c3ccon3)nc12 | – | 524 | ED50 (Mus musculus [3]): inactive; Animals affected (Mus musculus [5]): inactive
Fc1cccc2[nH]cc3nc(-c4ccon4)nc-3c12 | – | 3.4 | ED50 (Mus musculus [23]): 35.7 mg/kg; ED50 (Mus musculus [24]): 21.2 mg/kg
Cc1cc(-c2nc3c(cnc4cccc(F)c43)[nH]2)on1 | 4.86 | 4.9 | –
COc1ccc2c3nc(-c4cc(C)no4)nc-3c[nH]c2c1 | – | 9.5 | ED50 (Mus musculus [3]): inactive; Animals affected (Mus musculus [4]): inactive; ED50 (Mus musculus [6]): 46.2 mg/kg
CCc1cc(-c2nc3c(cnc4ccccc43)[nH]2)on1 | 13.5 | 1.2 | –
